Source: PubChem BioAssay (several laboratories)
Shown are actives, neighbours in structure and some others; about 6.4% of the full set was active somewhere.
Jurkat tox 60K: reduces viability or proliferation of Jurkat cells; Jurkat E6.1 viability, ATP luminescence, 48 h; inhibition, % at 4 µM; 56,000 tested, 1.2% active;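 active = inhibition above the mean inhibition of all tested compounds plus 3 SD, cut at about 28% in these data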
H69AR inhibit: growth inhibitors of human H69AR lung tumor cells; H69AR lung tumor viability, ATP luminescence, 72 h; active compounds read low; viability, % at 10 µM; 85,000 tested, 6% active; AID 598;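 active = viability at or below 40%; inactive = viability above 40%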;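 note: multidrug resistant small cell line overexpressing MRP-1 efflux transporter; 100% = mean luminescence of untreated control wells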
Lung fibro prol: blocks proliferation of human lung fibroblasts. LL 47 human lung fibroblast viability, ATP luminescence; active compounds read low. AID 719. 85,000 tested, 1.1% active. viability, % at 10 µM;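 active = viability at or below 50% in the single dose screen; inactive = viability above 50%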;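 note: compound exposure lasted 72 h before the ATP readout; 100% = median luminescence of untreated cell-only wells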
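Times – overnight cell rest, 72 h compound treatment at 37 °C · Test system – human lung fibroblast line LL 47, low passage · Amount – 1,150 cells in each well · Controls – cell-only wells, no compound · Doses – 0.1% DMSO in all compound wells · Measured by – CellTiter-Glo luminescence · Buffer or medium – IMEM plus 15% FBS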
HUVEC prolif 384: human endothelial cell proliferation inhibition; HUVEC proliferation, CellTiter-Glo luminescence, 72 h; active compounds read low; viability, % at 10 µM (by protocol); 86,000 tested, 1.1% active;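 active = viability at or below 30%; inactive = viability above 30%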;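 note: 100% = median luminescence of DMSO-only cell control wells on each plate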
tolC growth inh: E. coli tolC mutant growth inhibition | E. coli BW25113 tolC mutant growth, OD615 | growth inhibition, % at 10 µM (by protocol) | 65,000 tested, 2.2% active | AID 573;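 active = growth inhibition at or above a cutoff equal to the mean over every tested compound plus 3 SD, cut at about 60% in these data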;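 note: growth measured after 20 h incubation at 37 °C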
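Test system: E. coli BW25113 ΔtolC::kan bacteria | Medium: Kanamycin-containing LB broth (50 µg/mL) | Dosing: One dose of 10 µM final | Times: 20 h incubation with compound, 37 °C | Detection: Optical density read at 615 nm | Read-out basis: Percent growth inhibition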
Ecoli WT expand: growth inhibitors of E. coli BW25113 wild type. OD600 absorbance. growth inhibition, % at 100 µM. 98,000 tested, 0.15% active;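 active = growth inhibition above about 50% at one test dose, limit read from the data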;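 note: growth measured after 20 h incubation at 37 °C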
* marks the source's active call; other numbers are inactive results; . = not tested or not shown.

SMILES | Jurkat tox 60K | H69AR inhibit | Lung fibro prol | HUVEC prolif 384 | tolC growth inh | Ecoli WT expand
COc1ccc(Cn2c(CCC(=O)Nc3ccccc3)nc3cccnc32)cc1 | . | 89 | 95 | 75 | . | -5
NC(=O)CSc1nnc(CCc2nc3ccccc3[nH]2)n1-c1ccccc1 | . | 92 | 100 | 101 | . | .
Brc1ccc(-c2nc(-c3ccccc3)no2)o1 | 2 | 76 | 95 | 97 | 98* | 7
CC1CN(C(=O)CSc2nnc3c(Cl)cc(Cl)cn23)CC(C)O1 (stereo not drawn) | . | 95 | 98 | 101 | . | -6
COc1ccc(S(=O)(=O)Nc2cc(Cl)ccc2OC)cc1 | 76* | 19* | 52 | 39 | 10 | -6
O=c1[nH]c(NCCCO)nc2c1C1(CCCC1)Cc1ccccc1-2 | 3 | 92 | 98 | 87 | 65* | 20
COc1cccc(-c2cc(C(=O)Nc3cccc(O)c3)no2)c1 | 49* | . | . | . | -16 | -7
Cc1cccc(C(C)Nc2ccc([N+](=O)[O-])cn2)c1 (stereo not drawn) | . | . | . | . | . | 17
C=CCn1c(N)c(C(=O)NCC2CCCO2)c2nc3ccccc3nc21 (stereo not drawn) | 0 | 68 | 96 | 63 | 12 | 4
COc1cccc2sc(Nc3nc(-c4ccccn4)cs3)nc12 | 92* | . | . | . | 98* | -1
Cn1nc(CC(=O)NCc2cccc3ccccc23)c2ccccc2c1=O | . | 34* | 97 | 99 | . | 0
CCOc1ccc2nc(SCC(=O)N(C)C)[nH]c2c1 | . | 95 | 110 | 101 | . | 7
O=C(Cc1ccc(-n2cnnn2)cc1)NC12CC3CC(CC(C3)C1)C2 | 7 | 95 | 80 | 98 | -4 | 1
CC(C)(C)c1[nH]nc2c1C(Cc1ccccc1)C(C#N)=C(N)O2 (stereo not drawn) | -3 | . | 91 | 106 | 64* | 10
Cc1ccc2[nH]c(=O)c(CN(Cc3cccnc3)C(=O)c3ccncc3)cc2c1 | 17 | 28* | 88 | 62 | -28 | -3
CC(C)(C)OC(=O)N[C@@H](Cc1ccccc1)c1nnc(SCC(=O)c2ccc(Cl)cc2)o1 | . | 47 | 29* | 46 | . | 1
Cc1[nH]n2c(=O)cc(-c3ccc([N+](=O)[O-])cc3)nc2c1-c1ccccc1 | . | 15* | 53 | 8.6* | . | .
COc1ccc(C2=Nc3ccccc3OC2)cc1 | . | 82 | 100 | 88 | . | 4
O=C1C(Cl)=C(NCCCO)C(=O)c2ccccc21 | . | 7.4* | 104 | 96 | . | 17
COC(=O)c1cccc(NS(=O)(=O)c2ccc(OC)cc2)c1C | . | 23* | 86 | 60 | . | .
CC1CCCC(C)N1C(=O)CSc1nnc(COc2ccccc2)n1-c1ccccc1 (stereo not drawn) | . | 94 | 103 | 117 | . | -2
CCc1ccccc1NC(=O)C(CC)Sc1nc2cc3c(cc2c(=O)n1Cc1ccco1)OCO3 (stereo not drawn) | . | 6.3* | 85 | 46 | -1 | -4
CC1(C)CC(=O)C=C(OC(=O)c2ccc(Cl)cc2)C1 | . | . | . | . | . | -5
O=C1/C(=C/c2ccccc2)CSc2sccc21 | . | 88 | 97 | 94 | . | 12
CN1CCCN(C(=O)c2cc(=O)[nH]c3ccccc23)c2nc3ccccc3nc21 | 6 | 74 | 94 | 86 | 0 | -8
SMILES | Jurkat tox 60K | H69AR inhibit | Lung fibro prol | HUVEC prolif 384 | tolC growth inh | Ecoli WT expand
CCOC(=O)/C(C#N)=C1/C=CN(c2ccccc2)C=N1 | . | 39* | 103 | 98 | -3 | 4
COc1ccc(CCn2c(SCC(=O)Nc3cc(C)on3)nc3ccsc3c2=O)cc1OC | . | 69 | 79 | 100 | 5 | 1
COc1ccc(OC)c(NC(=O)c2c(NC(=O)CNCc3ccco3)sc3c2CCC3)c1 | 4 | 16* | 78 | 80 | -8 | -13
Cc1cccc(N2CCN(C(=O)Cc3cn(C)c4ccccc34)CC2)c1C | . | 18* | 89 | 71 | . | -9
O=c1ccn(-c2cccc(C(F)(F)F)c2)nc1-c1ccn(-c2cccc(Cl)c2)n1 | . | . | . | . | . | -7
CCC(=O)Nc1cccc(-c2cnc3ccccc3n2)c1 | . | 77 | 103 | 107 | . | 4
COc1cccc(C2=NOC(C(=O)NC3CCCCC3)C2)c1 (stereo not drawn) | -2 | 96 | 101 | 105 | 1 | 17
COc1ccccc1C1CN=NC12CCCc1ccccc1C2=O (stereo not drawn) | . | . | . | . | . | 3
CS(=O)(=O)N(CCc1ccccc1)CC(=O)N1CCN(c2ccc(F)cc2)CC1 | . | 102 | 101 | 110 | . | .
Cc1c(CCOC(=O)C2C3CC4CC(C3)CC2C4)sc[n+]1CC(=O)c1ccc(Br)cc1 (stereo not drawn) | . | 0.9* | 73 | 2.6* | . | 9
CCCCOc1ccc(C(=O)OC2CC(C)N(C)CC2C)cc1 (stereo not drawn) | . | 63 | 88 | 15* | 0 | 17
Cc1snc(SCC(=O)N/N=C(\N)COc2cccc(C(F)(F)F)c2)c1C#N | . | . | . | . | . | 0
COc1ccccc1C(=O)Nc1cc2ccccc2oc1=O | . | 32* | 100 | 80 | . | -3
CC1(C)Cc2cccc(OCC(=O)Nc3cccnc3Cl)c2O1 | . | 85 | 97 | 100 | . | 4
Cc1nn2c(NCCCN3CCOCC3)c3c(nc2c1-c1ccccc1)CCC3 | 4 | 47 | 91 | 92 | 7 | -13
N#CC1=C2SCC(O)(c3ccccc3)N2C(=O)CC1c1ccccc1 (stereo not drawn) | . | 24* | 47* | 40 | 13 | -10
Cc1cc(Br)cc(C)c1OCCCCN(C)C | . | . | . | . | . | 8
CCOC(=O)c1cc(CC)sc1NC(=O)Cc1ccsc1 | -2 | 104 | 82 | 69 | 73* | 5
COc1ccc(-n2ncc3c(SCC(=O)N4CCN(c5ccccc5OC)CC4)ncnc32)cc1 | . | 23* | 96 | 58 | . | .
O=C(O)CCC(=O)NC1CCCCC1NC(=O)CCC(=O)O (stereo not drawn) | 2 | . | . | . | -12 | .
Cc1cc(C)c2cc(CN(CC3CCCO3)S(=O)(=O)c3ccc4c(c3)OCCO4)c(=O)[nH]c2c1 (stereo not drawn) | 1 | 62 | 102 | 74 | 67* | -4
COC(=O)c1sccc1-c1ccc(C(=O)Nc2cccc(Cl)c2)o1 | . | . | . | . | . | -10
Cc1oc(-c2ccccc2F)nc1CN1CCC(C(=O)NC2CCCCCCC2)CC1 | 7 | 73 | 96 | 68 | 16 | 2
COC(=O)c1cccc(NS(=O)(=O)c2ccc(OC)c(OC)c2)c1C | . | 108 | 97 | 98 | . | -2
CCOC(=O)/C=C/C(=O)OCC(=O)Nc1ccc(Cl)cn1 | . | 81 | 70 | 83 | . | 13
Cc1cc(C2N=C(N)Nc3nc4ccccc4n32)c(C)n1-c1ccccc1Cl (stereo not drawn) | . | 69 | 81 | 58 | 61* | 10
Cc1[nH]n2c(=O)cc(C(C)(C)C)nc2c1-c1ccccc1 | 8 | 36* | 69 | 50 | 100* | 11
COc1cccc(C2C=C(c3ccc(Br)s3)Nc3ncnn32)c1OC (stereo not drawn) | 6 | 43 | 93 | 110 | 40 | -3
